B1: tRNA (parent)
chain: GUUCCGUUGGCGUAAUGGUAACGCGUCUCCCUCCUAAGGAGAAGACUGCGGGUUCGAGUCCCGUACGGAACG

This sample holds only a part of the variants without activity.

This data set covers variants of B1. Briefly: yeast fitness relative to wild type (ratio to wild type); higher = fitter; tRNA-Arg(CCU), competitive growth, 37 C, YPD. Put shortly:
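Variants of the tRNA-Arg(CCU) gene were chemically synthesised with a 3% per-site mutation rate across 69 sites and placed at the native genomic locus in Saccharomyces cerevisiae. Six parallel replicates of the pooled strains were competed in YPD at 37°C for 24 hours, and gene amplicons from the start and end populations were read by 100-nucleotide paired-end sequencing. Darwinian fitness relative to wild type was derived from changes in genotype frequencies. Genotypes required ≥ 100 starting reads, and estimates < 0.5 were set to 0.5.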
On to GUUCCGUUGGCGUAAUGGUAACGCGUCUCCCUCCUAGGGAGAAGACCGCGGGUUCGAGUCCCGUACGGAACG [A37G U47C], for which the yeast fitness was found to be 0.744. Under GUUCCGUUGGCGUAAUGGUAACGCGUCUCCCUCCUAGGGAGAAGACUGCGGGUUCGAGUCCCGUACCGAACG [A37G G67C] stands 0.79. For the variant GUUCCGUUGGCGUAAUGGUAACGCGUCUCCCUCCUAUGGAGAAGUCUGCGGGUUCGAGUCCCGUGCGGAACG [A37U A45U A65G], the yeast fitness is not above 0.5. GUUCCGUUGGCGUAAUGGUAACGCGUCUCCCUCCUAGGGAGAAAACUGCGGGUUCGAGUCCCGGACGGAACG [A37G G44A U64G]: the yeast fitness was not above 0.5.

For the variant GUUCCGUUGGCGUAAUGGUAACGCGUCUCCCUCCUAGGGAGAAAACUGCGGGUUCGAGUCCCGUAUGGAACG [A37G G44A C66U], the yeast fitness worked out at 0.731. Regarding GUUCCGUUGGCGUAAUGGUAACGCGUCUCCCUCCUAGGGAGAAGACUGCGGGUCCGAGUCCCGUUCGGAACG [A37G U54C A65U], the yeast fitness was not above 0.5. The figure for GUUCCGUUGGCGUAAUGGUAACGCGUCUCCCUCCUAUGGAGAAGACUGCGGGUUCGCGUCCCGUACGGAACG [A37U A57C] is 0.578. For the variant GUUCCGUUGGCGUAAUGGUAACGCGUCUCCCUCCUAUGGCGAAGACUGCGCGUUCGAGUCCCGUAAGGAACG [A37U A40C G51C C66A], the yeast fitness is not above 0.5.

Consider GUUCCGUUGGCGUAAUGGUAACGCGUCUCCCUCCUAGGGAGAAAACUGCGGGUUCGAGUCCCGUACGGUACG [A37G G44A A69U], for which the yeast fitness is 0.525.

Take GUUCCGUUGGCGUAAUGGUAACGCGUCUCCCUCCUAGGGAGAAGACUGCGGGUACGAGUCCCGUACGGAACG [A37G U54A]: the yeast fitness is not above 0.5. Take GUUCCGUUGGCGUAAUGGUAACGCGUCUCCCUCCUAGGGAGAAGACUGCGGGUCCGAGUCCCGUACGGAACG [A37G U54C]: the yeast fitness worked out at 0.674. The figure for GUUCCGUUGGCGUAAUGGUAACGCGUCUCCCUCCUAGGGAGAAGACUACGGGUUCGAGUCCCGUACGGAACG [A37G G48A] is 0.768; for GUUCCGUUGGCGUAAUGGUAACGCGUCUCCCUCCUAUGGAGCAGACUCCGGGUUCGAGUCCCGUACGGAUCG [A37U A42C G48C A70U] it is not above 0.5. GUUCCGUUGGCGUAAUGGUAACGCGUCUCCCUCCUAGGGAGAAGACUGCAGGUUCGAGUCCCGUACGGAACG [A37G G50A]: the yeast fitness was 0.842.

As to GUUCCGUUGGCGUAAUGGUAACGCGUCUCCCUCCUAUGGAGUAGACUGCGGGUUCGAGUCCCGUCCGGAACG [A37U A42U A65C], the yeast fitness was not above 0.5. The figure for GUUCCGUUGGCGUAAUGGUAACGCGUCUCCCUCCUAGGGAGAAGACUGCGGGCUCGAGUCCCGUACGGAACG [A37G U53C] is 0.553.

In the case of GUUCCGUUGGCGUAAUGGUAACGCGUCUCCCUCCUAGGGAGAAGACUGCGGGGUCGAGUCCCGUACGGAACG [A37G U53G], the yeast fitness is not above 0.5. In the case of GUUCCGUUGGCGUAAUGGUAACGCGUCUCCCUCCUAUGGAGAAGUCUGCGGGUUCGAGUCCCGUACGGAACG [A37U A45U], the yeast fitness was determined as 0.64. On to GUUCCGUUGGCGUAAUGGUAACGCGUCUCCCUCCUAGGGAGAAGACUCUGGGUUCGAGUACCGUUCGGAACG [A37G G48C C49U C60A A65U], for which the yeast fitness was not above 0.5.

GUUCCGUUGGCGUAAUGGUAACGCGUCUCCCUCCUAGGAAGAAGAGUGCGGGCUCGAGUCCUGUACGGCACG [A37G G39A C46G U53C C62U A69C]: the yeast fitness was not above 0.5. The figure for GUUCCGUUGGCGUAAUGGUAACGCGUCUCCCUCCUAGGAAGAAGACUGCGGGUUCGAGUCCUAUACGGAACG [A37G G39A C62U G63A] is not above 0.5; for GUUCCGUUGGCGUAAUGGUAACGCGUCUCCCUCCUAGGGAGAAGACUGCGGGUUCGAGGCCCGUACGGAACG [A37G U59G] it is 0.75; for GUUCCGUUGGCGUAAUGGUAACGCGUCUCCCUCCUAGGGAGAAGACAGCGGGUUCGAGUACCGUACGGAACG [A37G U47A C60A] it is not above 0.5. GUUCCGUUGGCGUAAUGGUAACGCGUCUCCCUCCUAUGGAGGAGACUGCGGGUUCGAGUCCCGUACGGAACG [A37U A42G]: the yeast fitness is 0.588. Turning to GUUCCGUUGGCGUAAUGGUAACGCGUCUCCCUCCUAUGGAGCAGACUGCGGGUUCGAGUCCCGUACGGAACG [A37U A42C], the yeast fitness is 0.698.

GUUCCGUUGGCGUAAUGGUAACGCGUCUCCCUCCUAUGGAGCAGACUGCGGGUUCGAGUCCCGUACGGCACG [A37U A42C A69C]: the yeast fitness is not above 0.5. As for GUUCCGUUGGCGUAAUGGUAACGCGUCUCCCUCCUAGGGAGAAGACGGCGGAUUCGAGUCCCGUACGGAACG [A37G U47G G52A], the yeast fitness was not above 0.5. Under GUUCCGUUGGCGUAAUGGUAACGCGUCUCCCUCCUAUGGAGAAGUCUGCGGGUUCGAGUCCCGUACGUAACG [A37U A45U G68U] stands not above 0.5; under GUUCCGUUGGCGUAAUGGUAACGCGUCUCCCUCCUAGGGAGAAGACUGCGCGUUCGAGUCCCGUACGGAUCG [A37G G51C A70U], not above 0.5; under GUUCCGUUGGCGUAAUGGUAACGCGUCUCCCUCCUAUGGAGAAGCAUGCGGGUUCGAGUCCCGUACGGAACG [A37U A45C C46A], 0.598.

In the case of GUUCCGUUGGCGUAAUGGUAACGCGUCUCCCUCCUAGGGAGAACACUGCGGGUUCGAGUCCCGUACGGAACG [A37G G44C], the yeast fitness came out at 0.809. With GUUCCGUUGGCGUAAUGGUAACGCGUCUCCCUCCUAGGGAGAAAACUGCGGGUUCGAGUCCCGUACGGAACG [A37G G44A], the yeast fitness was 0.73.

For GUUCCGUUGGCGUAAUGGUAACGCGUCUCCCUCCUAGGGAGAAAACUGCGGGUUCGAGUCCCGUCCGGAACG [A37G G44A A65C], the yeast fitness stood at 0.561. Consider GUUCCGUUGGCGUAAUGGUAACGCGUCUCCCUCCUAGGGAGAAGACUGCGGCUUCGAGUCCCGUACGGAUCG [A37G G52C A70U], for which the yeast fitness turned out to be 0.552.

For GUUCCGUUGGCGUAAUGGUAACGCGUCUCCCUCCUAGGGAAAAGACUGCAGGUUCGAGUCCCGUACGGAACG [A37G G41A G50A], the yeast fitness was not above 0.5. Under GUUCCGUUGGCGUAAUGGUAACGCGUCUCCCUCCUAUGGCGAAGACUGCGGGUUCGAGUCCCGUACGGAACG [A37U A40C] stands 0.776; under GUUCCGUUGGCGUAAUGGUAACGCGUCUCCCUCCUAUGGUGAAGACUGCGGGUUCGAGUCCCGUACGGAACG [A37U A40U], 0.72; under GUUCCGUUGGCGUAAUGGUAACGCGUCUCCCUCCUAGGGAGAAGACUGCGGGUUCCAGUCCCGUACGGCACG [A37G G56C A69C], not above 0.5.

(Values after the RNAGym collection of RNA variant scans (doi:10.1126/science.aae0568).)
